Activity calls are given as the source filed them. The rule behind the calls is not given here.
Tests used:
[1] = target: Hepatocyte growth factor receptor (Homo sapiens) (UniProt P08581); test: Inhibition of cMET at 10 uM
[2] = Half life in rat liver microsomes; format: ADME, Microsome
[3] = target: Epidermal growth factor receptor (Homo sapiens) (UniProt P00533); test: Inhibition of EGFR at 10 uM
[4] = tested on: COLO 205; test: Cytotoxicity against human COLO205 cells after 72 hrs by MTS assay; settings: COLO 205, 72 h
[5] = target: T1, Dual specificity mitogen-activated protein kinase kinase 1 (Homo sapiens, UniProt Q02750); test: Inhibition of MEK1-mediated Erk1/2 phosphorylation in human HT-29 cells at 3 mg/kg plasma concentration measured after 4 hrs by in vivo pharmacodynamic model; format: organism-based; parameters: dose 3 mg/kg
Method in brief: (§1)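 In vivo pharmacodynamic study: p-ERK1/2 suppression measured 4 h after dosing across a dose response and related to compound plasma concentration.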

[6] = target: Platelet-derived growth factor receptor beta (Homo sapiens) (UniProt P09619); test: Inhibition of PDGFRbeta at 10 uM
[7] = target: Tyrosine-protein kinase SYK (Homo sapiens) (UniProt P43405); test: Inhibition of Syk at 10 uM
[8] = target: Tyrosine-protein kinase ABL1 (Homo sapiens) (UniProt P00519); test: Inhibition of ABL1 at 10 uM
[9] = Clearance in rat at 1 mg/kg, iv and 5 mg/kg, po; format: ADME, organism-based; settings: in vivo
[10] = target: Calcium/calmodulin-dependent protein kinase type 1D (Homo sapiens) (UniProt Q8IU85); test: Inhibition of CAMK1delta at 10 uM
[11] = target: 3-phosphoinositide-dependent protein kinase 1 (Homo sapiens) (UniProt O15530); test: Inhibition of PDK1 at 10 uM
[12] = tested on: HL-60; test: Antitumor activity against human HL60 cells xenograft model assessed as inhibition of tumor regression at 10 mg/kg, po; format: functional, organism-based; parameters: dose 10 mg/kg
Method in brief: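 HL-60 (NRAS) xenograft; compound given orally once daily at maximum tolerated dose over days 12–25 after tumor implant; tumor response followed versus control, complete regressions counted per group.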

[13] = target: Mitogen-activated protein kinase 14 (Homo sapiens) (UniProt Q16539); test: Inhibition of p38alpha at 10 uM
[14] = Volume of distribution at steady state in rat at 1 mg/kg, iv and 5 mg/kg, po; format: ADME, organism-based; settings: in vivo, read-out: Vdss
[15] = target: T2, Tyrosine-protein kinase JAK3 (Homo sapiens) (UniProt P52333); test: Inhibition of JAK3 at 10 uM
T2 sequence (whole entry): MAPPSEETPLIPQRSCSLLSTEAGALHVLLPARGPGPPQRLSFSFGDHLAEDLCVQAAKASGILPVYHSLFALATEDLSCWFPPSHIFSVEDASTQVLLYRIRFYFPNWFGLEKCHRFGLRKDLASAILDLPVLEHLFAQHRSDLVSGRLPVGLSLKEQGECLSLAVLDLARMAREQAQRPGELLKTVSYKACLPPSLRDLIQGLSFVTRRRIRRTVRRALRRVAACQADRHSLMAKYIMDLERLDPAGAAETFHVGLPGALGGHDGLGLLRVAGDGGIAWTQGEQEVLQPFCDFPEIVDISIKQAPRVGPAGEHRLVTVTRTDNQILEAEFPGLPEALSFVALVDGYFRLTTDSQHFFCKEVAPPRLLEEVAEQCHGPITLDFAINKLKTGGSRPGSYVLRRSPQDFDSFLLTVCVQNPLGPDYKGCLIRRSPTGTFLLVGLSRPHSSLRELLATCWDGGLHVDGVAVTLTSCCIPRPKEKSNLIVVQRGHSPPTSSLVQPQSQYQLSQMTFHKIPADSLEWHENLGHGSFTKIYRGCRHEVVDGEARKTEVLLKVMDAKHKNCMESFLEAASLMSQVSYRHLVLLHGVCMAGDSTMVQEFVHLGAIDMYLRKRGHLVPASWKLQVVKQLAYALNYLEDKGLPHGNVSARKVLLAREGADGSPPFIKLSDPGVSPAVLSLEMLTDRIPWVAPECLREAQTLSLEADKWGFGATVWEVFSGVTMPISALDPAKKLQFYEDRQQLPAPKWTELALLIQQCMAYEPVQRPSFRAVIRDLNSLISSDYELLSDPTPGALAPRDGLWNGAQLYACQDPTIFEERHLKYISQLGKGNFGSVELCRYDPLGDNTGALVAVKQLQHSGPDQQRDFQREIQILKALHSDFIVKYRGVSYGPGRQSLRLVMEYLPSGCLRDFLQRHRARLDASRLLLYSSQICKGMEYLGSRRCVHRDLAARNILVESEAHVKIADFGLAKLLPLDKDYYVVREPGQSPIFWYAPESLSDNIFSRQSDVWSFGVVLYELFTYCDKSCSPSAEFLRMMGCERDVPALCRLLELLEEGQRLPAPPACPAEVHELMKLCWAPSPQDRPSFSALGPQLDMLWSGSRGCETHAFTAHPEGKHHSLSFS

[16] = target: T1, Dual specificity mitogen-activated protein kinase kinase 1; test: Inhibition of MEK1-mediated ERK1 phosphorylation using IPTTPITTYFFFK-5FAM-COOH as substrate by fluorescent polarization assay
[17] = Oral bioavailability in rat at 5 mg/kg; format: ADME, organism-based; settings: in vivo
[18] = target: Protein kinase C alpha type (Homo sapiens) (UniProt P17252); test: Inhibition of PKCalpha at 10 uM
[19] = target: RAC-gamma serine/threonine-protein kinase (Homo sapiens) (UniProt Q9Y243); test: Inhibition of AKT3 at 10 uM
[20] = Half life in human liver microsomes; format: ADME, Microsome
[21] = target: Glycogen synthase kinase-3 beta (Homo sapiens) (UniProt P49841); test: Inhibition of GSK3beta at 10 uM
[22] = Inhibition of cytochrome P450 at 10 uM; format: ADME
[23] = target: Proto-oncogene tyrosine-protein kinase Src (Homo sapiens) (UniProt P12931); test: Inhibition of cSRC at 10 uM
[24] = tested on: A-375; test: Cytotoxicity against human A375 cells after 72 hrs by MTS assay; settings: A-375, 72 h
[25] = tested on: Rattus norvegicus; test: Dose normalized AUC in rat at 1 mg/kg, iv and 5 mg/kg, po; format: ADME, organism-based; settings: in vivo
[26] = target: Cyclin-dependent kinase 2/cyclin A (Homo sapiens) (UniProt P24941+P20248+P78396); test: Inhibition of CDK2/cyclin A at 10 uM; format: protein-complex assay
[27] = target: Angiopoietin-1 receptor (Homo sapiens) (UniProt Q02763); test: Inhibition of Tie2 at 10 uM
[28] = target: Serine/threonine-protein kinase PLK3 (Homo sapiens) (UniProt Q9H4B4); test: Inhibition of PLK3 at 10 uM
[29] = target: RAF proto-oncogene serine/threonine-protein kinase (Homo sapiens) (UniProt P04049); test: Inhibition of c-RAF at 10 uM
[30] = target: Insulin receptor (Homo sapiens) (UniProt P06213); test: Inhibition of IR at 10 uM
[31] = target: T1, Dual specificity mitogen-activated protein kinase kinase 1; test: Inhibition of MEK1-mediated Erk1/2 phosphorylation in human HT-29 cells at 30 mg/kg measured after 4 hrs by in vivo pharmacodynamic model; format: organism-based; parameters: dose 30 mg/kg; method in brief: as §1

Chain of Calcium/calmodulin-dependent protein kinase type 1D (Homo sapiens) (Q8IU85 whole entry, looked up): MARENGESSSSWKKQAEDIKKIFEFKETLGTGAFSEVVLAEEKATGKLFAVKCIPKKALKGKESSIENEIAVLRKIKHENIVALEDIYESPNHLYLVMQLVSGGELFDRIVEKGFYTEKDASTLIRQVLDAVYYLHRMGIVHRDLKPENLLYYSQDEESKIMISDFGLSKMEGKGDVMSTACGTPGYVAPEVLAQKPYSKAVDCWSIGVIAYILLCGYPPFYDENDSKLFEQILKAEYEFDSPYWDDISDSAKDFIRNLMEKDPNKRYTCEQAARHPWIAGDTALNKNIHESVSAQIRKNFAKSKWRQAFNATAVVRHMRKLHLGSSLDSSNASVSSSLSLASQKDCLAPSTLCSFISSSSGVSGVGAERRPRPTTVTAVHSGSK
Chain of Insulin receptor (Homo sapiens) (P06213 28-758 limits assumed): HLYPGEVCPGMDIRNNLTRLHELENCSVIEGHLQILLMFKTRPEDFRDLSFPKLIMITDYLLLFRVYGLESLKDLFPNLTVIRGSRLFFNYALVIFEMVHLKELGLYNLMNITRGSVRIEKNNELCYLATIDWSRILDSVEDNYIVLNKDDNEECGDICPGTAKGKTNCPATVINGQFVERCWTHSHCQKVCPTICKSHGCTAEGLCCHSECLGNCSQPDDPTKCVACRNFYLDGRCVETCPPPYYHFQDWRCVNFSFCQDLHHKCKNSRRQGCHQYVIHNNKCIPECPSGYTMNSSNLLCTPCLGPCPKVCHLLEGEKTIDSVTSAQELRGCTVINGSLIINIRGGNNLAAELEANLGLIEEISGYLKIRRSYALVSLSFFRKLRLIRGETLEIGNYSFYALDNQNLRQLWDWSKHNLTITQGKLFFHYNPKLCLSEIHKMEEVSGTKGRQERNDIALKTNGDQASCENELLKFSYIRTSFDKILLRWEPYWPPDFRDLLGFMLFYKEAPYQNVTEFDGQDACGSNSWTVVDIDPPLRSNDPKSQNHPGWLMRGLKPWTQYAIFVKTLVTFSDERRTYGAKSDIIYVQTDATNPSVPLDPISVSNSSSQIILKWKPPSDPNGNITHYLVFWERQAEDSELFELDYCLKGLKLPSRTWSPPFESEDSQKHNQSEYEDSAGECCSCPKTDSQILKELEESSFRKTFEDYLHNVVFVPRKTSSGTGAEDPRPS
Chain of Insulin receptor (Homo sapiens) (P06213 763-1382 limits assumed): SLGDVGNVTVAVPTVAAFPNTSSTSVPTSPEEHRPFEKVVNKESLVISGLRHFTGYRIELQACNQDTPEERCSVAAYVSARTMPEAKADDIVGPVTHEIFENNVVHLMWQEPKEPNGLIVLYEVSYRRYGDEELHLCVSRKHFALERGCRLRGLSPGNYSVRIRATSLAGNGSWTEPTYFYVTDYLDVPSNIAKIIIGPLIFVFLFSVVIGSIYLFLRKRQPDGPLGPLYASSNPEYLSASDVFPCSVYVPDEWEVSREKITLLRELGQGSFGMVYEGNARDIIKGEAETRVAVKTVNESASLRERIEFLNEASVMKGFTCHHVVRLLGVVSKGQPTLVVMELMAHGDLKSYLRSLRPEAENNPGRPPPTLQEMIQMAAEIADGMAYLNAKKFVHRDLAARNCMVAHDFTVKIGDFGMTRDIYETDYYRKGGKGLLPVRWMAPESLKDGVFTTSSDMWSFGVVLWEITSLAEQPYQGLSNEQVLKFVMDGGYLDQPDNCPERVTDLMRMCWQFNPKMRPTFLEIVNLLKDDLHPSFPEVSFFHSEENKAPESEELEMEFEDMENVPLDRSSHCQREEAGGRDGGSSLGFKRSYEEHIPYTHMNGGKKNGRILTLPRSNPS
Chain of Serine/threonine-protein kinase PLK3 (Homo sapiens) (Q9H4B4 whole entry, looked up): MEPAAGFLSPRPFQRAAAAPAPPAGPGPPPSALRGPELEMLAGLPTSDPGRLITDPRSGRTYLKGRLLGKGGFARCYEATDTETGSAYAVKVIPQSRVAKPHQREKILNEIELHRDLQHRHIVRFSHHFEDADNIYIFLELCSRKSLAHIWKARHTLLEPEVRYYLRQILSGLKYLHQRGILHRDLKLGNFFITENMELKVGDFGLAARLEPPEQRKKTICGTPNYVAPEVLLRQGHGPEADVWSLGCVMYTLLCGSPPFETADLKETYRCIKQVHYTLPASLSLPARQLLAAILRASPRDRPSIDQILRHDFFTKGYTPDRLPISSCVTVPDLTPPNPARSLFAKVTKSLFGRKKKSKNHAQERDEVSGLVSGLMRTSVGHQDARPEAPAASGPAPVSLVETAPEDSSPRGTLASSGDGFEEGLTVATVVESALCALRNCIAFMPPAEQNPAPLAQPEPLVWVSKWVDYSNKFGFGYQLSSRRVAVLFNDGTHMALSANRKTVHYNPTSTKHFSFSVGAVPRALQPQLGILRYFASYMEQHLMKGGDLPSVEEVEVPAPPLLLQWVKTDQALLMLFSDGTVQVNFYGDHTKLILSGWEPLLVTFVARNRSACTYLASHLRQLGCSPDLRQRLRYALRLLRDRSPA
Chain of Hepatocyte growth factor receptor (Homo sapiens) (P08581 whole entry): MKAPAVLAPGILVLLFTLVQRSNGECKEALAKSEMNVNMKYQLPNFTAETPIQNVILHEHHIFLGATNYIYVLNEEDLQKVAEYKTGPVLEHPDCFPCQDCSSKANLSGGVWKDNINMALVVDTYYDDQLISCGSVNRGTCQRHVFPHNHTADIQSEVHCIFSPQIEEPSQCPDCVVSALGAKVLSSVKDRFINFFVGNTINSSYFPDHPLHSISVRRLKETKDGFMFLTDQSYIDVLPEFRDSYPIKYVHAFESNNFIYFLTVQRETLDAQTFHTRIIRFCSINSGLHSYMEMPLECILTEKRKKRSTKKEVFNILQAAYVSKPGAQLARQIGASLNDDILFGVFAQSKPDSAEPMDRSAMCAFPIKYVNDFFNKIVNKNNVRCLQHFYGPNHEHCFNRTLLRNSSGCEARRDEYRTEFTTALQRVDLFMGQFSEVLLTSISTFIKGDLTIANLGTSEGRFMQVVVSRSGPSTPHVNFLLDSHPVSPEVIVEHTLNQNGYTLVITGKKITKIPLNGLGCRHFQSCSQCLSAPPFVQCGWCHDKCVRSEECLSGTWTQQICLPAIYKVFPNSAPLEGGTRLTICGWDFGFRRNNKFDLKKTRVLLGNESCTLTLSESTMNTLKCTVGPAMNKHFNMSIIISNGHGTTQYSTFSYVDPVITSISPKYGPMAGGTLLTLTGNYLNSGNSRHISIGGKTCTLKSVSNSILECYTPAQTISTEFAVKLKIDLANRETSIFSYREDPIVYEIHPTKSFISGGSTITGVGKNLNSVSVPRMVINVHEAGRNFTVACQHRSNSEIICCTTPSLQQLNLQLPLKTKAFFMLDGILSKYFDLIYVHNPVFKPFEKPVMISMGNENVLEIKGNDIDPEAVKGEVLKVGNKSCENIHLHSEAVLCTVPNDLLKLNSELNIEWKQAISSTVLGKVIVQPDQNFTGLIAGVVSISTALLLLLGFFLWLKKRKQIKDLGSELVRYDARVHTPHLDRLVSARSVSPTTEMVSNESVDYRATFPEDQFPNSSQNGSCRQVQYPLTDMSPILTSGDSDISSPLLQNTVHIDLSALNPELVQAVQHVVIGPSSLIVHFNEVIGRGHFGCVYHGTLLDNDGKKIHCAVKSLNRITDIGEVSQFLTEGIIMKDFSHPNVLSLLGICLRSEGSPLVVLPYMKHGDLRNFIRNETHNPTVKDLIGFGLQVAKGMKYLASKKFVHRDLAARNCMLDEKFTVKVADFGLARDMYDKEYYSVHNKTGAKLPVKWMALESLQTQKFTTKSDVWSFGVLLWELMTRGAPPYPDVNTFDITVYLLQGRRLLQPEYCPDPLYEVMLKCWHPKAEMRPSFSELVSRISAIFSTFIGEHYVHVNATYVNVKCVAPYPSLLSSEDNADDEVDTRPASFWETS
Chain of 3-phosphoinositide-dependent protein kinase 1 (Homo sapiens) (O15530 whole entry, looked up): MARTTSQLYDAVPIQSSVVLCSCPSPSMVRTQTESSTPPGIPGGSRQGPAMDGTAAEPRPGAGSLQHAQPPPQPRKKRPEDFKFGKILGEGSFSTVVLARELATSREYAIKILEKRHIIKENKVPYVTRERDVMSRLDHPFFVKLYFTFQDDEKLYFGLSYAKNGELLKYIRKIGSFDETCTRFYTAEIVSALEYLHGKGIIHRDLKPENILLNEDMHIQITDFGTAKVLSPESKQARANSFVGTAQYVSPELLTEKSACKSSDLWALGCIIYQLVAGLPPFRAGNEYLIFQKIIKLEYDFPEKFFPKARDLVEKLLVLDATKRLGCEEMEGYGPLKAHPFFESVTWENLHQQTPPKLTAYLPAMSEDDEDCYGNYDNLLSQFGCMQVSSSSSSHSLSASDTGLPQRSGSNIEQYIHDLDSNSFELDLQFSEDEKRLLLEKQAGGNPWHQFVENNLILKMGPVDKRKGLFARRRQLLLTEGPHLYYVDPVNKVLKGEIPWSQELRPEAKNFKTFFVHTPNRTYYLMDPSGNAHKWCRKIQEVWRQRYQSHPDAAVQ
Chain of RAC-gamma serine/threonine-protein kinase (Homo sapiens) (Q9Y243 whole entry): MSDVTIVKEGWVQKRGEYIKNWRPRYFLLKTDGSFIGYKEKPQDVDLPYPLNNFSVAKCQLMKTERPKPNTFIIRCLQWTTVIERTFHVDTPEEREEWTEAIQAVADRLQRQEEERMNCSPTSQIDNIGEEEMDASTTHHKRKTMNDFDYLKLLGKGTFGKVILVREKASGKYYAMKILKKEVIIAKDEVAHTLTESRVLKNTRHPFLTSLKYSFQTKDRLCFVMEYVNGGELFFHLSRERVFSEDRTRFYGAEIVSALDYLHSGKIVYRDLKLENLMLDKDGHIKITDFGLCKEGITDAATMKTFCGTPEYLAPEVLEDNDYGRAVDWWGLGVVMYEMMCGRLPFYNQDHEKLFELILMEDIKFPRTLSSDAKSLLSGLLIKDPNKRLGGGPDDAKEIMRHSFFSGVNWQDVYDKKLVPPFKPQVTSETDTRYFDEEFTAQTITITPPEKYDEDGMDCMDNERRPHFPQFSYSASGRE

Row | inhibition [1] | half-life [2] [min] | inhibition [3] | inhibition [6] | inhibition [7] | inhibition [8] | clearance [9] [mL/min/kg] | inhibition [10] | inhibition [11] | inhibition [13] | Vd [14] [L/kg] | inhibition [15] | IC50 [16] [nM] | bioavailability [17] [%] | inhibition [18] | inhibition [19] | half-life [20] [min] | inhibition [21] | inhibition (INH) [22] | Compound | EC50 [4] [nM] | also measured
1 | inactive | 40 | inactive | inactive | inactive | inactive | 21.4 | inactive | inactive | inactive | 0.971 | inactive | 38 | 29 | inactive | inactive | 99 | inactive | Not Active | Cc1c(Nc2ccc(I)cc2F)c(C(=O)NOCCO)c2n(c1=O)CCC2 | 1 | inhibition [5]: Active; inhibition [12]: Active; inhibition [23]: inactive; EC50 [24]: 2 nM; AUC/dose [25]: 204 ng·h/mL/mg/kg; inhibition [26]: inactive; inhibition [27]: inactive; inhibition [28]: inactive; inhibition [29]: inactive; inhibition [30]: inactive
2 | inactive | 38 | inactive | inactive | inactive | inactive | 5.9 | inactive | inactive | inactive | 0.596 | inactive | 32 | 61 | inactive | inactive | 34 | inactive | Not Active | C#Cc1ccc(Nc2c(C(=O)NOCCO)c3c(n2C)C(=O)CCC3)c(F)c1 | 10 | inhibition [31]: Active; inhibition [23]: inactive; EC50 [24]: 15 nM; AUC/dose [25]: 1670 ng·h/mL/mg/kg; inhibition [26]: inactive; inhibition [27]: inactive; inhibition [28]: inactive; inhibition [29]: inactive; inhibition [30]: inactive
3 | inactive | 124 | inactive | inactive | inactive | inactive | 12.9 | inactive | inactive | inactive | 0.745 | inactive | 25 | 21 | inactive | inactive | > 200 | inactive | Not Active | O=C(NOCCO)c1c(Nc2ccc(I)cc2F)c(F)c(=O)n2c1CCC2 | 1 | inhibition [23]: inactive; EC50 [24]: 3 nM; AUC/dose [25]: 262 ng·h/mL/mg/kg; inhibition [26]: inactive; inhibition [27]: inactive; inhibition [28]: inactive; inhibition [29]: inactive; inhibition [30]: inactive
